Test results published in ChEMBL document CHEMBL3352666, “Human Toll-like receptor 8-selective agonistic activities in 1-alkyl-1H-benzimidazol-2-amines” (J Med Chem, 2014).
The source made the active and inactive calls. The calls are words filed in the database; no cut-off is given here.

What was measured:
Assay type in all cases: cell-based
[1] = biological target: T1, Toll-like receptor 7 (Homo sapiens) (UniProt Q9NYK1); assay: Agonist activity at human TLR7 stably expressed in HEK293 cells co-expressing secreted alkaline phosphatase assessed as NF-kappaB induction by liquid handler-assisted reporter gene assay
T1 sequence (whole entry): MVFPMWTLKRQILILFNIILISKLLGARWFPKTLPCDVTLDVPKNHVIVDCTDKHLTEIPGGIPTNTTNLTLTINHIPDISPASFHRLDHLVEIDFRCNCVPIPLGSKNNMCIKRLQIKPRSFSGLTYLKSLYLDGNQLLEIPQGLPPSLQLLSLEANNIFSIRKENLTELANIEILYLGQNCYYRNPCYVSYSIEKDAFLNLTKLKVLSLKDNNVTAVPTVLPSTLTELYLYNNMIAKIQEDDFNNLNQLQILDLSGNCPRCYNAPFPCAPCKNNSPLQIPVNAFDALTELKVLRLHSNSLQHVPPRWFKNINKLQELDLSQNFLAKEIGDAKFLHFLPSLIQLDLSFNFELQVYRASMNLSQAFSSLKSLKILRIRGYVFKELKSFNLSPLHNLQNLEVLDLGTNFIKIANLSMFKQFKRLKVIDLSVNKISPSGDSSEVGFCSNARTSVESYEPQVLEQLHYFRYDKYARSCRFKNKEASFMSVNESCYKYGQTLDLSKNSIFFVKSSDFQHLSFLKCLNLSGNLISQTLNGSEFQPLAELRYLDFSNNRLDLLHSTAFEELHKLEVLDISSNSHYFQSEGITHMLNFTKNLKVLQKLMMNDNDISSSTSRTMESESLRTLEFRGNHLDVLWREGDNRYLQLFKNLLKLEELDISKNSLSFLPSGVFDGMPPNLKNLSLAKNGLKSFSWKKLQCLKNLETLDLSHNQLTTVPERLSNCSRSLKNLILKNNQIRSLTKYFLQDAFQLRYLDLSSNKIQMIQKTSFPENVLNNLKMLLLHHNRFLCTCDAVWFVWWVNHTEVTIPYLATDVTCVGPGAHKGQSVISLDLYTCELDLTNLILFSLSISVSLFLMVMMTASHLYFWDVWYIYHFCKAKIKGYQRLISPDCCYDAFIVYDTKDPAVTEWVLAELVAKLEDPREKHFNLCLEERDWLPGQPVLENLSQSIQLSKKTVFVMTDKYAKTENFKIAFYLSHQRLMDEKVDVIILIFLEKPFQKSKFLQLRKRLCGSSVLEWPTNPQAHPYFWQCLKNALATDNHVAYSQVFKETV
Procedure, shortened: (§1)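 HEK293 reporter cells stably co-transfected with the respective human TLR or NOD receptor plus NF-κB/AP-1-driven secreted alkaline phosphatase, kept in selection medium. About 10^5 cells/ml were incubated with graded concentrations of test compound in 384-well format. Supernatant sAP was read colorimetrically at 620 nm with an alkaline phosphatase-specific chromogen in detection medium.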

[2] = biological target: T2, Nucleotide-binding oligomerization domain-containing protein 1 (Homo sapiens) (UniProt Q9Y239); assay: Agonist activity at human NOD1 stably expressed in HEK293 cells co-expressing secreted alkaline phosphatase assessed as NF-kappaB induction by liquid handler-assisted reporter gene assay; procedure, shortened: as §1
T2 sequence (whole entry): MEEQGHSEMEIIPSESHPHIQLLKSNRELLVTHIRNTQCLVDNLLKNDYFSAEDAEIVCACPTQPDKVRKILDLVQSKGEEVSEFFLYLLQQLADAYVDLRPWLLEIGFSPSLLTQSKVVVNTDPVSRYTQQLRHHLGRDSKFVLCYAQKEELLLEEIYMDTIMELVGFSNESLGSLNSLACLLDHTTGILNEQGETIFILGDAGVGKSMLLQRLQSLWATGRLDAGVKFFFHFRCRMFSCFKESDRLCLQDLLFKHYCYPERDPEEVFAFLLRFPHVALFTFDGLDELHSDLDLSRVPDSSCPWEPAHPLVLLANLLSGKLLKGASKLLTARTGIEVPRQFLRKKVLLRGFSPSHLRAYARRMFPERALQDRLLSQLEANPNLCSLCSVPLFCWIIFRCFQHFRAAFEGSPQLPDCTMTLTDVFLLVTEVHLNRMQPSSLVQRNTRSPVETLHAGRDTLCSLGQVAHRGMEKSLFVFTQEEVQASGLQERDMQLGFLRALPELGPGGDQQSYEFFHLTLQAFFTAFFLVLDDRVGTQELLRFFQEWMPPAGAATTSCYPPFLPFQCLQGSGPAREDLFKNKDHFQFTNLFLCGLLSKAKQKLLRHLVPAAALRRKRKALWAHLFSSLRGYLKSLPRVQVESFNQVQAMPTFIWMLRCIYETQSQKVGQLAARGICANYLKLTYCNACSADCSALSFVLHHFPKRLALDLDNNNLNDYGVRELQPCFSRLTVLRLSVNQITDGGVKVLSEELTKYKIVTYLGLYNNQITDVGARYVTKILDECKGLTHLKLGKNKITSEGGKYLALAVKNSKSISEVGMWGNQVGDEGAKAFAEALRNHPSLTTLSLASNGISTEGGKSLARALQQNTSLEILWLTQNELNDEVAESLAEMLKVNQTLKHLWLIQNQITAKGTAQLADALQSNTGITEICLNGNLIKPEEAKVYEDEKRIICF

[3] = biological target: Toll-like receptor 2 (Homo sapiens) (UniProt O60603); assay: Agonist activity at human TLR2 stably expressed in HEK293 cells co-expressing secreted alkaline phosphatase assessed as NF-kappaB induction by liquid handler-assisted reporter gene assay; procedure, shortened: as §1
Sequence of Toll-like receptor 2 (Homo sapiens) (O60603 whole entry): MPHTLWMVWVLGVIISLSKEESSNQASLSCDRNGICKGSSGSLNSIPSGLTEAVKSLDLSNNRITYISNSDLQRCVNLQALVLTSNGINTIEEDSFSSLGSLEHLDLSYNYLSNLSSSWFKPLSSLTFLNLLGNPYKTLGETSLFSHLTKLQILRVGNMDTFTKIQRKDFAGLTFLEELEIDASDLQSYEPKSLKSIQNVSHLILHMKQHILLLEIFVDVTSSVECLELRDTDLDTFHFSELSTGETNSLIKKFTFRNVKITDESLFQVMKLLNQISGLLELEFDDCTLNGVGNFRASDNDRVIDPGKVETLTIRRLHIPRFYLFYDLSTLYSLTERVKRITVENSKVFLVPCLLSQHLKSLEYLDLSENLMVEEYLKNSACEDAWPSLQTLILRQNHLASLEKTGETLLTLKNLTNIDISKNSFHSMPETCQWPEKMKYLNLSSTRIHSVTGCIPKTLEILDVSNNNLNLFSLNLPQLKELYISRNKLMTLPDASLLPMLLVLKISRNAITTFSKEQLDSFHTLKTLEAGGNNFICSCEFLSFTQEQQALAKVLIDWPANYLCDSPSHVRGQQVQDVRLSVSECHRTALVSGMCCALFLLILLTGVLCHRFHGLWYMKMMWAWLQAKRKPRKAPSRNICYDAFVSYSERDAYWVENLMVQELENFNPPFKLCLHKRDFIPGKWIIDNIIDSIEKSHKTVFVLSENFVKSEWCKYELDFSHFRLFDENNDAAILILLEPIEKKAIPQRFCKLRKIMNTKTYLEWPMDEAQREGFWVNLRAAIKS

[4] = biological target: Toll-like receptor 4 (Homo sapiens) (UniProt O00206); assay: Agonist activity at human TLR4 stably expressed in HEK293 cells co-expressing secreted alkaline phosphatase assessed as NF-kappaB induction by liquid handler-assisted reporter gene assay; procedure, shortened: as §1
Sequence of Toll-like receptor 4 (Homo sapiens) (O00206 whole entry, the tested form may be a part): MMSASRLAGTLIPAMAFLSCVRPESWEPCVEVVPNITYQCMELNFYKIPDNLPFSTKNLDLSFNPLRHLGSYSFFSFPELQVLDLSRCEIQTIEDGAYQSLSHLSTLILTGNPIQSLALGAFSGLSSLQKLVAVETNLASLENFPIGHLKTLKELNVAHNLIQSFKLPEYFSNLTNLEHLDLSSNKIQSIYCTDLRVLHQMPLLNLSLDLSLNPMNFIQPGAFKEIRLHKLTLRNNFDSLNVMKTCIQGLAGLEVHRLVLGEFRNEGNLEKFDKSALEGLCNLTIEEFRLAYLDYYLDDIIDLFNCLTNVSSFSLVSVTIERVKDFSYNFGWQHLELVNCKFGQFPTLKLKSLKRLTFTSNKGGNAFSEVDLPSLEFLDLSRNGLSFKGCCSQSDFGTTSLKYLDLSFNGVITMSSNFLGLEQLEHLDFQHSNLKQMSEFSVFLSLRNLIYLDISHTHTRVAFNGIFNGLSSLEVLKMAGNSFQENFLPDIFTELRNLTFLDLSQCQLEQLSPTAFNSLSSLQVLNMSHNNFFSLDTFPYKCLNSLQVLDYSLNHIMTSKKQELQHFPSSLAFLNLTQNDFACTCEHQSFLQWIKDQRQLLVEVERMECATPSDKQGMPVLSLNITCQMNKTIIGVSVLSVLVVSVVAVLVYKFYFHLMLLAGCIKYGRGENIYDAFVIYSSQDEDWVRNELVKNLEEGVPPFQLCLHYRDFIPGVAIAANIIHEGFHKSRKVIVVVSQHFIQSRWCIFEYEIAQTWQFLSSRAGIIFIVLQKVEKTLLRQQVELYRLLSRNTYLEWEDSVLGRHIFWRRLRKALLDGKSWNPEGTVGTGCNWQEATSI

[5] = biological target: Nucleotide-binding oligomerization domain-containing protein 2 (Homo sapiens, UniProt Q9HC29); assay: Agonist activity at human NOD2 stably expressed in HEK293 cells co-expressing secreted alkaline phosphatase assessed as NF-kappaB induction by liquid handler-assisted reporter gene assay; procedure, shortened: as §1
Sequence of Nucleotide-binding oligomerization domain-containing protein 2 (Q9HC29 whole entry, the tested form may be a part): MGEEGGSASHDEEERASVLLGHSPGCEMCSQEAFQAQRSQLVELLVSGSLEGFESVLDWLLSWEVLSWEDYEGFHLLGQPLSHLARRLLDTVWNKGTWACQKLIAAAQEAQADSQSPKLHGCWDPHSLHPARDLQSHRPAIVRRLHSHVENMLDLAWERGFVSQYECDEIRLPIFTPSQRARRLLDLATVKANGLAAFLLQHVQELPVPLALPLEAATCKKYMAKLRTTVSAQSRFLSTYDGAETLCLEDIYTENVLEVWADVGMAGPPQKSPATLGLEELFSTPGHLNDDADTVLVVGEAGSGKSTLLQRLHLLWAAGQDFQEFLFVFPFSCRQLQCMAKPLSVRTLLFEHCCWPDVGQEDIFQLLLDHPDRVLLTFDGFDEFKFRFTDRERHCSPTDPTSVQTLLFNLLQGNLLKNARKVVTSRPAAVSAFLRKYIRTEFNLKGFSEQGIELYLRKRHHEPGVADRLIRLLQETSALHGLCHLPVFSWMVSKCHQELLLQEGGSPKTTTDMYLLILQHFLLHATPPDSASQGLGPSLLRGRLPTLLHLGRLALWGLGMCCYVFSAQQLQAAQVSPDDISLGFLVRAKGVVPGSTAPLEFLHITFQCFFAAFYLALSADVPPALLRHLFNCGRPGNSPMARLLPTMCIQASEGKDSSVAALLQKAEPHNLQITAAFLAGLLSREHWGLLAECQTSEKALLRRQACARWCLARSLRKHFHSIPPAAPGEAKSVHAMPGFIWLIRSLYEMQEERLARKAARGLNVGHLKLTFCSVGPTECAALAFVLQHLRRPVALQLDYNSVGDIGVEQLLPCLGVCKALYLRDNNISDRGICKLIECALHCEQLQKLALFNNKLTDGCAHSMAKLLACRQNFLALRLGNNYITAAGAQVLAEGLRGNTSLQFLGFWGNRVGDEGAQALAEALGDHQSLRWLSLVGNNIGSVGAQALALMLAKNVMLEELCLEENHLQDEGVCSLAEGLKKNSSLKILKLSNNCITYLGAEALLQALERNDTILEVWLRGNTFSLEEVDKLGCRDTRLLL

[6] = biological target: Toll-like receptor 3 (Homo sapiens) (UniProt O15455); assay: Agonist activity at human TLR3 stably expressed in HEK293 cells co-expressing secreted alkaline phosphatase assessed as NF-kappaB induction by liquid handler-assisted reporter gene assay; procedure, shortened: as §1
Sequence of Toll-like receptor 3 (Homo sapiens) (O15455 whole entry): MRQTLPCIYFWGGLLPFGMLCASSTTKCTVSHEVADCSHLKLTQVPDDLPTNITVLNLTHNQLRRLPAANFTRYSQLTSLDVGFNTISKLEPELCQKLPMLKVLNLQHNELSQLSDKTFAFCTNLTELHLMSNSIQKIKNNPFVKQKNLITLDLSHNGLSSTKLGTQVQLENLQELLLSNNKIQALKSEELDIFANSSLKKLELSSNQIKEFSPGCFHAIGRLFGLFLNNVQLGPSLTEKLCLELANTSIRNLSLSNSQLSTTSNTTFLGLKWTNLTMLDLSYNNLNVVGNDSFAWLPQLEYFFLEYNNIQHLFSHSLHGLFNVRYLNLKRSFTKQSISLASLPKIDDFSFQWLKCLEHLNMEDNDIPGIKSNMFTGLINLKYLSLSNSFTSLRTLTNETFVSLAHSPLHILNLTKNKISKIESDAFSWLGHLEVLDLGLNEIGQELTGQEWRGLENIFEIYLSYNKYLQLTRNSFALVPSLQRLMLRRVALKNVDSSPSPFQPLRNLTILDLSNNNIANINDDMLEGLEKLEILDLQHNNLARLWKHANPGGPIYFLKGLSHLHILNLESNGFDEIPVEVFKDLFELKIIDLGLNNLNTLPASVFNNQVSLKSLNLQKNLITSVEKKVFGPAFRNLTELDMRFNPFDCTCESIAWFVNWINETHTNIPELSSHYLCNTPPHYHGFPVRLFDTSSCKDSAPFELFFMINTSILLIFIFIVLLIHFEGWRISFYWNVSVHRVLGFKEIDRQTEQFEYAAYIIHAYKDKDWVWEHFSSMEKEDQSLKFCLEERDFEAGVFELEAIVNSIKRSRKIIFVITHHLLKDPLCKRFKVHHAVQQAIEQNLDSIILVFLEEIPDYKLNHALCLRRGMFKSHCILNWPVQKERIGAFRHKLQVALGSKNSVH

[7] = biological target: T3, Toll-like receptor 9 (Homo sapiens) (UniProt Q9NR96); assay: Agonist activity at human TLR9 stably expressed in HEK293 cells co-expressing secreted alkaline phosphatase assessed as NF-kappaB induction by liquid handler-assisted reporter gene assay; procedure, shortened: as §1
T3 sequence (whole entry): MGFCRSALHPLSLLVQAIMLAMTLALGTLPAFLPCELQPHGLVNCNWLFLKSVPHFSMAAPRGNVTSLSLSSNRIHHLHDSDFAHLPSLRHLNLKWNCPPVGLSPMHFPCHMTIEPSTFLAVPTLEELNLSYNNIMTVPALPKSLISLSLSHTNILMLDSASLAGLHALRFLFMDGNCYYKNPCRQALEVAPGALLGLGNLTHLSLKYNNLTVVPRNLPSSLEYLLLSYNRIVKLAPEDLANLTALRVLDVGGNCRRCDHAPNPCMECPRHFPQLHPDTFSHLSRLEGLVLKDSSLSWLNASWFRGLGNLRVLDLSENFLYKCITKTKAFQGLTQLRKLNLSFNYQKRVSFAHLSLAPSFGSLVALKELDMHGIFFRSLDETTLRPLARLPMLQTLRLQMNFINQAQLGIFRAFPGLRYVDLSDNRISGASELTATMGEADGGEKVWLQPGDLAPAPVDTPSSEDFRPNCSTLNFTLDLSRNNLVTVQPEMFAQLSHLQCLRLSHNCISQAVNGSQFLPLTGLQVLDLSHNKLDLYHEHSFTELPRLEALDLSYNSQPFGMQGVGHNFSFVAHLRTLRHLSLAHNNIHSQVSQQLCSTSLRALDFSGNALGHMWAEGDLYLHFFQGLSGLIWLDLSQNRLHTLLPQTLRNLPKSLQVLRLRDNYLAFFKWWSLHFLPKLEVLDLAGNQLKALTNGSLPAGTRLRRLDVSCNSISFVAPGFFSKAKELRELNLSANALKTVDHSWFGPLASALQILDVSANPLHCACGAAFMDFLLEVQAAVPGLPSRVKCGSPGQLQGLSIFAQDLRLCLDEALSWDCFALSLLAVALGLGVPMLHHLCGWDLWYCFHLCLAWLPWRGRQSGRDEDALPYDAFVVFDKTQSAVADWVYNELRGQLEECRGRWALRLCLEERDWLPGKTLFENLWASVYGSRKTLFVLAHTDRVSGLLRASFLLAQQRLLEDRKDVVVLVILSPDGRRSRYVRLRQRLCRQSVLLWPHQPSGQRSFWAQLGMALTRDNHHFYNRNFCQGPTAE

[8] = biological target: Toll-like receptor 5 (Homo sapiens) (UniProt O60602); assay: Agonist activity at human TLR5 stably expressed in HEK293 cells co-expressing secreted alkaline phosphatase assessed as NF-kappaB induction by liquid handler-assisted reporter gene assay; procedure, shortened: as §1
Sequence of Toll-like receptor 5 (Homo sapiens) (O60602 whole entry): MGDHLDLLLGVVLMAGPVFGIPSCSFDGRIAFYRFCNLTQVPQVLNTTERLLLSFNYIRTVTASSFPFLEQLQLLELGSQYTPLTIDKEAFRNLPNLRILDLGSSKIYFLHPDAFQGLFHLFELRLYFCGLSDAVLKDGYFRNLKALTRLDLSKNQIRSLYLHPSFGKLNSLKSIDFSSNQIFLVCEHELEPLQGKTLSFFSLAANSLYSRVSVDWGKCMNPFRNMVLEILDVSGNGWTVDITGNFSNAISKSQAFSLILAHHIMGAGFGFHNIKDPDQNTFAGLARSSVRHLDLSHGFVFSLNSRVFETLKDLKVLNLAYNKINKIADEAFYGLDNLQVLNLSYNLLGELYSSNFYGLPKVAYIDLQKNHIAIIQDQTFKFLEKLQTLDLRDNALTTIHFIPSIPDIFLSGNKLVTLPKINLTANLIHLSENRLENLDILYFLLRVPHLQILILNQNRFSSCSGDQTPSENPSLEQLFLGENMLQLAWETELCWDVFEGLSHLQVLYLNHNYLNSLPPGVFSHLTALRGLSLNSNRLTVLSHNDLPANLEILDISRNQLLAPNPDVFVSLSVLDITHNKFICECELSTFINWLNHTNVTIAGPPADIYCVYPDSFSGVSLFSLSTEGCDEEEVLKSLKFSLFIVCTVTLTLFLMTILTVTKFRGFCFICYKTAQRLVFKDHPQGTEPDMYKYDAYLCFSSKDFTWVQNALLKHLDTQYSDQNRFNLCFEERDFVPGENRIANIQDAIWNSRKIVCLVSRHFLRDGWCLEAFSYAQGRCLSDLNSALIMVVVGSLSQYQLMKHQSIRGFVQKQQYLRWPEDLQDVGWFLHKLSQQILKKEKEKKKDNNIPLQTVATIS

SMILES | Activity [1] | Activity [2] | Activity [3] | Activity [4] | Activity [5] | Activity [6] | Activity [7] | Activity [8]
CCCCCn1c(N)nc2cc(C)ccc21 | inactive | inactive | inactive | inactive | inactive | inactive | inactive | inactive
CCCCCn1c(N)nc2cccc(C)c21 | inactive | inactive | inactive | inactive | inactive | inactive | inactive | inactive
CCCCCn1c(N)nc2c3ccccc3ccc21 | inactive | inactive | inactive | inactive | inactive | inactive | inactive | inactive
CCCCCn1c(N)nc2ccc(C)cc21 | inactive | inactive | inactive | inactive | inactive | inactive | inactive | inactive
CCCCCCn1c(N)nc2ccccc21 | inactive | inactive | inactive | inactive | inactive | inactive | inactive | inactive
CCCCn1c(N)nc2ccccc21 | inactive | inactive | inactive | inactive | inactive | inactive | inactive | inactive

The next lines start with the values.

Activity [1] | Activity [2] | Activity [3] | Activity [4] | Activity [5] | Activity [6] | Activity [7] | Activity [8] | SMILES
inactive | inactive | inactive | inactive | inactive | inactive | inactive | inactive | CCCCCn1c(N)nc2c(CC)cccc21
inactive | inactive | inactive | inactive | inactive | inactive | inactive | inactive | CCCCCn1c(N)nc2c(O)cccc21
inactive | inactive | inactive | inactive | inactive | inactive | inactive | inactive | CCCCCn1c(N)nc2c(OC)cccc21
inactive | inactive | inactive | inactive | inactive | inactive | inactive | inactive | CCCCCn1c(N)nc2c(N)cccc21
inactive | inactive | inactive | inactive | inactive | inactive | inactive | inactive | CCCCCn1c(N)nc2ccccc21
inactive | inactive | inactive | inactive | inactive | inactive | inactive | inactive | CCCCCn1c(N)nc2c(N(C)C)cccc21
